Source: ChEMBL document CHEMBL6087409, “Synthesis of α-fluorocinnamate derivatives as novel cathepsin S inhibitors with in vitro antiproliferative activity against pancreatic cancer cells” (Bioorg Med Chem, 2024)
The source made the active and inactive calls. The rule behind the calls is not given here.

Key:
[1] = molecular target: Procathepsin L (Homo sapiens) (UniProt P07711); assay: Inhibition of human cathepsin L using Z-phe-Arg-AMC as substrate at 20 uM by FRET-based enzymatic cleavage assay relative to control
Procathepsin L (Homo sapiens), sequence (P07711 114-333 limits assumed): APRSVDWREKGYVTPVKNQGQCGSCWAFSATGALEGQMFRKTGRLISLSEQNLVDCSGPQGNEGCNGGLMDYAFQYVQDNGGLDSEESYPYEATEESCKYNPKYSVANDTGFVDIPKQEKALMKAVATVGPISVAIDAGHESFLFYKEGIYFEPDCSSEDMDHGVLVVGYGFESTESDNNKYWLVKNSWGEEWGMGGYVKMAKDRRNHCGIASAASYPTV

BXPC-3 = assay: Cytotoxicity against human BXPC-3 cells assessed as inhibition of cell growth incubated for 5 days by MTS assay; details: BXPC-3, 120 h
CAPAN-1 = assay: Cytotoxicity against human CAPAN-1 cells assessed as inhibition of cell growth incubated for 5 days by MTS assay; details: CAPAN-1, 120 h
[2] = Inhibition of recombinant SARS-CoV-2 main protease using Dabcyl-KTSAVLQSGFRKME-Edans as substrate assessed as reduction in proteolytic activity preincubated for 10 mins followed by substrate addition and measured after 10 mins by FRET-based enzymatic cleavage assay; set-up: species or system Severe acute respiratory syndrome coronavirus 2
Human coronavirus OC43 = assay: Antiviral activity against HCoV-OC43 infected in human HCT-8 cells preincubated with cell for 1 hrs followed by viral infection and measured after 72 hrs by focus forming reduction assay; assay type: functional, organism-based; details: Betacoronavirus 1, HCT-8
[3] = test system: Severe acute respiratory syndrome coronavirus 2; assay: Inhibition of recombinant SARS-CoV-2 main protease using Dabcyl-KTSAVLQSGFRKME-Edans as substrate assessed as reduction in proteolytic activity at 20 uM preincubated for 10 mins followed by substrate addition and measured after 10 mins by FRET-based enzymatic cleavage assay relative to control; details: time 20.0 min
Method in brief: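 Recombinant SARS-CoV-2 Mpro at 50 nM final, with 25 µM final substrate and 20 µM final compound, in 20 mM Tris pH 7.5, 0.1 mM EDTA, 1 mM DTT, 200 mM NaCl. Substrate cleavage was followed at 25 °C as rising Edans fluorescence (ex 335/em 493 nm) after release of the Dabcyl quencher.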

[4] = Thiol reactivity of compound in phosphate buffer with N-acetyl cysteine at pH 7.4 assessed as micheal adduct formation measured after 24 hrs by 19F-NMR spectroscopic analysis; assay type: physicochemical; details: pH 7.4, 24 h
[5] = Thiol reactivity of compound in phosphate buffer with N-acetyl cysteine at pH 7.4 assessed as micheal adduct formation by measuring conversion rate measured after 1 hrs by HPLC-MS analysis; assay type: physicochemical; details: pH 7.4, 1 h
Method in brief: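 Compound with 1.1 equiv N-acetylcysteine in PBS pH 7.4 containing 10% ACN, stirred 1 h at 37 °C. The mixture was concentrated under reduced pressure, and consumption of starting material and adduct formation were followed by HPLC-MS.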

[6] = molecular target: Cathepsin B (Homo sapiens) (UniProt P07858); assay: Inhibition of human cathepsin B using Z-phe-Arg-AMC as substrate at 20 uM by FRET-based enzymatic cleavage assay relative to control
[7] = Thiol reactivity of compound in phosphate buffer with N-acetyl cysteine at pH 7.4 assessed as micheal adduct formation by measuring conversion rate measured after 24 hrs by HPLC-MS analysis; assay type: physicochemical; details: pH 7.4, 24 h

SMILES	inhibition [1]	IC50 (BXPC-3) [µM]	IC50 (CAPAN-1) [µM]	inhibition [3] [%]	other results
CCOC(=O)/C(F)=C/c1ccc(NC(=O)[C@H](Cc2ccccc2)NC(=O)OCc2ccccc2)cc1	inactive	25.9	40.6	–	–
CCOC(=O)/C=C/c1ccc(NC(=O)[C@H](Cc2ccccc2)NC(=O)OCc2c[nH]c3ccccc23)cc1	–	–	–	60	IC50 [2]: 12.4 µM; EC50 (Human coronavirus OC43): 9.14 µM
CCOC(=O)/C(F)=C/c1ccc(N)cc1	–	–	–	–	Activity [4]: Active
CCOC(=O)/C(F)=C/c1ccc(NC(=O)[C@H](Cc2ccccc2)NC(=O)c2cc3ccccc3[nH]2)cc1	inactive	14.1	28.3	–	–
CCOC(=O)/C(F)=C/c1ccc(NC(=O)[C@H](Cc2ccccc2)NC(=O)OCc2c[nH]c3ccccc23)cc1	29%	5.79	20.8	–	Activity [5]: ~ 80%; inhibition [6]: 20%
CCOC(=O)/C=C/c1ccc(NC(=O)[C@H](Cc2ccccc2)NC(=O)OCc2ccccc2)cc1	–	–	–	40	Activity [7]: 70%
